Assay results published in ChEMBL document CHEMBL1126141, “Substituted 4,6-diaminoquinolines as inhibitors of C5a receptor binding” (J Med Chem, 1992).
≈ marks a conversion by molar mass, not a printed value.

Legend:
[1] = target: T1, C5a anaphylatoxin chemotactic receptor 1 (Homo sapiens, UniProt P21730); test: Ability to inhibit binding of radiolabeled C5a anaphylatoxin to intact membrane bound receptor from human neutrophils.
T1 sequence (P21730 whole entry): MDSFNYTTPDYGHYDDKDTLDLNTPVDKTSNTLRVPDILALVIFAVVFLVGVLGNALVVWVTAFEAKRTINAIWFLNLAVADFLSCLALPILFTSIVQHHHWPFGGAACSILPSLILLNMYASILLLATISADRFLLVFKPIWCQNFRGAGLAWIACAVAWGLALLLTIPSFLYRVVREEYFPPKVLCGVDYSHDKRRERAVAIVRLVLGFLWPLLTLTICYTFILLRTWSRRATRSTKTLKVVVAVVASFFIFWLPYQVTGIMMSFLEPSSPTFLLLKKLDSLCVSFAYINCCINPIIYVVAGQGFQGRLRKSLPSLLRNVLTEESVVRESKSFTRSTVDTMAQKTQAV
Method in brief: (§1)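 Buffer was HBSS with 10 mM pMSF and 0.5% BSA, HEPES pH 7.2. Compounds were added from 1% aqueous DMSO. Filtration used polyethyleneimine-soaked GF filters, read by gamma counting. Nonspecific binding was set with ≥20 ng unlabeled C5a. IC50 came from a four-parameter logistic fit.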

Homo sapiens [2] = species on record: Homo sapiens; test: Compound was tested for the inhibition of fMLF- induced human neutrophil activation; type: functional
Method in brief: (§2)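 Freshly isolated human PMN (Ficoll-Hypaque, erythrocytes lysed with NH4Cl/EDTA/KHCO3), 4×10^5/mL in HBSS. Preincubated with compound or 1% aqueous DMSO 20 min at 37 °C, then cytochalasin B (5 μg/mL final) 5 min. Stimulated 5 min at 37 °C with C5a or fMLF, or no stimulus for nonspecific release. MPO read with dimethoxybenzidine/H2O2 at pH 6.0, azide-quenched at 2 min, A450. Duplicate or triplicate.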

Homo sapiens [3] = species on record: Homo sapiens; test: Compound was tested for the inhibition of C5a- induced human neutrophil activation; type: functional; method in brief: as §2
[4] = target: T1, C5a anaphylatoxin chemotactic receptor 1; test: Compound was tested for its ability to inhibit binding of radiolabeled C5a anaphylatoxin chemotactic receptor to intact membrane bound receptor from human neutrophils.; insoluble; method in brief: as §1
Myeloperoxidase = target: T2, Myeloperoxidase (Homo sapiens, UniProt P05164); test: Compound was tested for the induction of nonspecific myeloperoxidase (MPO) release; type: functional; method in brief: as §2
T2 sequence (P05164 whole entry): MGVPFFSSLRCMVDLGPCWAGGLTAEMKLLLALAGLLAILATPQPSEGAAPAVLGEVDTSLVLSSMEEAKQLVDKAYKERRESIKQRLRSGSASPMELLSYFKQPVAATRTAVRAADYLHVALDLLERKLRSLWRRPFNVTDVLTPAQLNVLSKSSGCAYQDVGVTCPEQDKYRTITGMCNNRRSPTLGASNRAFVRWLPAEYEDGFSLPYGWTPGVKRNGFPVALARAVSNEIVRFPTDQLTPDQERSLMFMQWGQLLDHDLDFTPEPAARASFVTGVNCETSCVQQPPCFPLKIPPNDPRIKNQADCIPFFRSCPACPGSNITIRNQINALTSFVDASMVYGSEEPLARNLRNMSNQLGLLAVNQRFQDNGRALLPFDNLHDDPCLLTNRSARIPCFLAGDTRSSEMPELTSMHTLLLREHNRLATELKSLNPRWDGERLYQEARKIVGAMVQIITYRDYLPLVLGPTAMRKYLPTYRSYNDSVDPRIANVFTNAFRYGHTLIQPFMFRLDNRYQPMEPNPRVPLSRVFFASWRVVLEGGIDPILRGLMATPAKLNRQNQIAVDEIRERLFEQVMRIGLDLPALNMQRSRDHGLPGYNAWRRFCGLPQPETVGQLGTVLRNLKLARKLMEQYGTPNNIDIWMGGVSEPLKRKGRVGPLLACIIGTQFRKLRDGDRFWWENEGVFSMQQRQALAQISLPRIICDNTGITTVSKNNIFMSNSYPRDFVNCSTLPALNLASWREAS

Structure (SMILES)	IC50 [1]	other results
Cc1cc(N)c2cc(NC(=O)CC(=O)Nc3ccc4nc(C)cc(N)c4c3)ccc2n1	43.4 µM	–
Cc1cc(N)c2cc(NC(=O)/C=C/c3ccccc3C(F)(F)F)ccc2n1	24.2 µM	EC50 (Homo sapiens [2]): 4 µg/mL (≈ 10.8 µM); EC50 (Homo sapiens [3]): 4 µg/mL (≈ 10.8 µM)
CCCCCCCCNc1cc(C)nc2ccc(NC(=O)/C=C/c3ccccc3Cl)cc12	> 222 µM	–
Cc1cc(N)c2cc(NC(=O)CCCCC(=O)Nc3ccc4nc(C)cc(N)c4c3)ccc2n1	> 110 µM	–
Cc1cc(NCc2ccccc2)c2cc(NC(=O)C(=O)Nc3ccc4nc(C)cc(NCc5ccccc5)c4c3)ccc2n1	> 86.1 µM	–
Cc1cc(N)c2cc(C(=O)NCc3ccccc3)ccc2n1	> 343 µM	–
Cc1cc(N)c2cc(NC(=O)CCc3ccccc3)ccc2n1	> 327 µM	–
Cc1cc(N)c2cc(NC(=O)/C=C/c3ccccc3Cl)ccc2n1	35.5 µM	EC50 (Homo sapiens [2]): 5 µg/mL (≈ 14.8 µM); EC50 (Homo sapiens [3]): 4 µg/mL (≈ 11.8 µM)
CCCCCCCC(=O)Nc1ccc2nc(C)cc(N)c2c1	100 µM	–
Cc1cc(N)c2cc(NC(=O)/C=C/c3ccc(C(F)(F)F)cc3)ccc2n1	18.8 µM	–
Cc1cc(N)c2cc(NC(=O)Nc3ccc4nc(C)cc(N)c4c3)ccc2n1 [AMINOQUINURIDE]	8.86 µM	EC50 (Homo sapiens [3]): 15 µg/mL (≈ 40.3 µM)
Cc1cc(N)c2cc(NC(=O)/C=C/c3c(F)c(F)c(F)c(F)c3F)ccc2n1	–	IC50 [4]: Not Active
Cc1cc(NCc2ccccc2)c2cc(NC(=O)/C=C/c3ccccc3C(F)(F)F)ccc2n1	> 217 µM	–
Cc1cc(N)c2cc(N)ccc2n1	> 577 µM	–
Cc1cc(N)c2cc(NC(=O)c3ccccc3)ccc2n1	> 361 µM	–
Cc1cc(NCc2ccccc2)c2cc(NC(=O)/C=C/c3ccccc3Cl)ccc2n1	> 234 µM	EC50 (Myeloperoxidase): 11.7 µM; EC50 (Homo sapiens [2]): < 3 µg/mL; EC50 (Homo sapiens [3]): < 3 µg/mL
Cc1ccc2cc(NC(=O)Nc3ccc4nc(C)ccc4c3)ccc2n1	> 146 µM	–
Cc1cc(N)c2cc(NC(=O)/C=C/c3ccccc3)ccc2n1	98.9 µM	–
Cc1cc(N)c2cc(NC(=O)c3ccc4ccccc4c3)ccc2n1	91.6 µM	–
Cc1cc(N)c2cc(NC(=O)/C=C/c3c(Cl)cccc3Cl)ccc2n1	21.5 µM	EC50 (Homo sapiens [2]): 4 µg/mL (≈ 10.7 µM); EC50 (Homo sapiens [3]): 4 µg/mL (≈ 10.7 µM)
Cc1cc(N)c2cc(NC(=O)C(=O)Nc3ccc4nc(C)cc(N)c4c3)ccc2n1	4.99 µM	EC50 (Homo sapiens [3]): 4 µg/mL (≈ 9.99 µM)
CCCC(=O)Nc1ccc2nc(C)cc(N)c2c1	> 411 µM	–
Cc1cc(NCc2ccccc2)c2cc(N)ccc2n1	> 380 µM	–
Cc1cc(N)c2cc(NC(=O)/C=C/c3cccc(C(F)(F)F)c3)ccc2n1	10.8 µM	–
COc1cc(C)nc2ccc(NC(=O)/C=C/c3ccccc3Cl)cc12	> 142 µM	–
CCCCCCCCNC(=O)c1ccc2nc(C)cc(N)c2c1	> 319 µM	–
Cc1cc(N)c2cc(NC(=O)CCCCCCCCC(=O)Nc3ccc4nc(C)cc(N)c4c3)ccc2n1	> 97.5 µM	–
